{"source": "ChEMBL document CHEMBL4229446", "about": "“Development of Novel Monoamine Oxidase-B (MAO-B) Inhibitors with Reduced Blood-Brain Barrier Permeability for the Potential Management of Noncentral Nervous System (CNS) Diseases” (J Med Chem, 2018)", "format_in_all_cases": "ADME, organism-based", "key": {"[1]": {"assay": "Apparent half-life of the terminal disposition phase in C57BL/6 mouse plasma at 24.5 mg/kg, po administered as single dose measured 24 hrs by UPLC-MS/MS analysis", "settings": "read-out: t1/2 lambda z (converted)", "summary_of_the_method": "(§1)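 15 animals dosed, 3 sacrificed at each of 1, 2, 4, 6 and 24 h. Plasma and brain homogenate were extracted and quantified by UPLC-MS/MS. Parameters came from noncompartmental analysis. Values above or below the limit of quantification, or undetected, were omitted. Kp = AUClast brain/plasma.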"}, "[2]": {"assay": "AUClast in C57BL/6 mouse plasma at 24.5 mg/kg, iv administered as single dose measured 24 hrs by UPLC-MS/MS analysis", "set-up": "dose 24.5 mg/kg, time 0 - last, route intravenous", "summary_of_the_method": "(§2)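 21 animals dosed at 0 min, 3 sacrificed at each of 0, 5, 15, 30 min, 1, 4 and 24 h. Plasma was extracted by protein precipitation with phospholipid removal. Brain was weighed, bead-homogenised in 50 mM ammonium formate and extracted in acidified organic solvent. Quantified by UPLC-MS/MS (MRM). Brain ng/g taken as ng/mL. Parameters came from noncompartmental analysis. Kp = AUClast brain/plasma.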"}, "[3]": {"assay": "Cmax in C57BL/6 mouse brain at 24.5 mg/kg, sc administered as single dose measured 24 hrs by UPLC-MS/MS analysis", "set-up": "dose 24.5 mg/kg, route subcutaneous", "summary_of_the_method": "as §1"}, "[4]": {"assay": "Cmax in C57BL/6 mouse plasma at 24.5 mg/kg, sc administered as single dose measured 24 hrs by UPLC-MS/MS analysis", "set-up": "dose 24.5 mg/kg, route subcutaneous", "summary_of_the_method": "as §1"}, "[5]": {"assay": "Tmax in C57BL/6 mouse plasma at 24.5 mg/kg, sc administered as single dose measured 24 hrs by UPLC-MS/MS analysis", "summary_of_the_method": "(§3)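 Plasma extracted by protein precipitation/phospholipid removal and measured by UPLC-MS/MS (MRM). Parameters by noncompartmental analysis, omitting values outside quantification limits or undetected.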"}, "[6]": {"assay": "Tmax in C57BL/6 mouse plasma at 24.5 mg/kg, iv administered as single dose measured 24 hrs by UPLC-MS/MS analysis", "summary_of_the_method": "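Plasma cleaned by protein precipitation with phospholipid removal, then UPLC-MS/MS in MRM mode. Tmax obtained by noncompartmental analysis.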"}, "[7]": {"assay": "AUClast in C57BL/6 mouse plasma at 24.5 mg/kg, sc administered as single dose measured 24 hrs by UPLC-MS/MS analysis", "set-up": "dose 24.5 mg/kg, time 0 - last, route subcutaneous", "summary_of_the_method": "as §1"}, "[8]": {"assay": "Tmax in C57BL/6 mouse plasma at 24.5 mg/kg, po administered as single dose measured 24 hrs by UPLC-MS/MS analysis", "summary_of_the_method": "as §3"}, "[9]": {"assay": "AUClast in C57BL/6 mouse plasma at 24.5 mg/kg, po administered as single dose measured 24 hrs by UPLC-MS/MS analysis", "set-up": "dose 24.5 mg/kg, route oral, time 0 - last", "summary_of_the_method": "as §1"}, "[10]": {"assay": "Cmax in C57BL/6 mouse plasma at 24.5 mg/kg, po administered as single dose measured 24 hrs by UPLC-MS/MS analysis", "set-up": "dose 24.5 mg/kg, route oral", "summary_of_the_method": "as §1"}, "[11]": {"assay": "Ratio of AUClast in brain to plasma in C57BL/6 mouse at 24.5 mg/kg, sc administered as single dose measured 24 hrs by UPLC-MS/MS analysis", "summary_of_the_method": "as §1"}, "[12]": {"assay": "Ratio of AUClast in brain to plasma in C57BL/6 mouse at 24.5 mg/kg, iv administered as single dose measured 24 hrs by UPLC-MS/MS analysis", "summary_of_the_method": "as §2"}, "[13]": {"assay": "AUClast in C57BL/6 mouse brain at 24.5 mg/kg, sc administered as single dose measured 24 hrs by UPLC-MS/MS analysis", "set-up": "dose 24.5 mg/kg, time 0 - last, route subcutaneous", "summary_of_the_method": "as §1"}, "[14]": {"assay": "Cmax in C57BL/6 mouse brain at 24.5 mg/kg, po administered as single dose measured 24 hrs by UPLC-MS/MS analysis", "set-up": "dose 24.5 mg/kg, route oral", "summary_of_the_method": "as §1"}, "[15]": {"assay": "Apparent half-life of the terminal disposition phase in C57BL/6 mouse plasma at 24.5 mg/kg, iv administered as single dose measured 24 hrs by UPLC-MS/MS analysis", "settings": "read-out: t1/2 lambda z (converted)", "summary_of_the_method": "as §2"}, "[16]": {"assay": "Tmax in C57BL/6 mouse plasma at 23.4 mg/kg, po administered as single dose measured 24 hrs by UPLC-MS/MS analysis", "summary_of_the_method": "(§4)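 15 animals dosed, 3 killed at each of 1, 2, 4, 6 and 24 h. Plasma and brain homogenate (ammonium formate, acidified organic extraction) assayed by UPLC-MS/MS, brain ng/g taken as ng/mL. Noncompartmental parameters exclude values above/below quantification limit or undetected. Kp = AUClast brain/plasma.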"}, "[17]": {"assay": "AUClast in C57BL/6 mouse plasma at 23.4 mg/kg, iv administered as single dose measured 24 hrs by UPLC-MS/MS analysis", "set-up": "dose 23.4 mg/kg, time 0 - last, route intravenous", "summary_of_the_method": "(§5)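 21 animals dosed at 0 min, 3 killed per time point (0, 5, 15, 30 min, 1, 4, 24 h). Plasma extracted by protein precipitation/phospholipid removal. Brain homogenized in 50 mM ammonium formate, then extracted in acidified organic solvent. Both quantified by UPLC-MS/MS (MRM), brain ng/g taken as ng/mL. Noncompartmental analysis. Kp = AUClast brain/plasma.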"}, "[18]": {"assay": "Ratio of AUClast in brain to plasma in C57BL/6 mouse at 23.4 mg/kg, sc administered as single dose measured 24 hrs by UPLC-MS/MS analysis", "summary_of_the_method": "as §4"}, "[19]": {"assay": "Ratio of AUClast in brain to plasma in C57BL/6 mouse at 23.4 mg/kg, iv administered as single dose measured 24 hrs by UPLC-MS/MS analysis", "summary_of_the_method": "as §5"}, "[20]": {"assay": "Tmax in C57BL/6 mouse plasma at 23.4 mg/kg, iv administered as single dose measured 24 hrs by UPLC-MS/MS analysis", "summary_of_the_method": "as §5"}, "[21]": {"assay": "AUClast in C57BL/6 mouse brain at 23.4 mg/kg, sc administered as single dose measured 24 hrs by UPLC-MS/MS analysis", "set-up": "dose 23.4 mg/kg, time 0 - last, route subcutaneous", "summary_of_the_method": "as §4"}, "[22]": {"assay": "AUClast in C57BL/6 mouse brain at 23.4 mg/kg, iv administered as single dose measured 24 hrs by UPLC-MS/MS analysis", "set-up": "dose 23.4 mg/kg, route intravenous, time 0 - last", "summary_of_the_method": "as §5"}, "[23]": {"assay": "Tmax in C57BL/6 mouse brain at 23.4 mg/kg, po administered as single dose measured 24 hrs by UPLC-MS/MS analysis", "summary_of_the_method": "as §4"}, "[24]": {"assay": "Apparent half-life of the terminal disposition phase in C57BL/6 mouse brain at 23.4 mg/kg, iv administered as single dose measured 24 hrs by UPLC-MS/MS analysis", "settings": "read-out: t1/2 lambda z (converted)", "summary_of_the_method": "as §5"}, "[25]": {"assay": "AUClast in C57BL/6 mouse brain at 23.4 mg/kg, po administered as single dose measured 24 hrs by UPLC-MS/MS analysis", "set-up": "dose 23.4 mg/kg, route oral, time 0 - last", "summary_of_the_method": "as §4"}, "[26]": {"assay": "AUClast in C57BL/6 mouse plasma at 23.4 mg/kg, po administered as single dose measured 24 hrs by UPLC-MS/MS analysis", "set-up": "dose 23.4 mg/kg, time 0 - last, route oral", "summary_of_the_method": "as §4"}, "[27]": {"assay": "Cmax in C57BL/6 mouse brain at 23.4 mg/kg, sc administered as single dose measured 24 hrs by UPLC-MS/MS analysis", "set-up": "dose 23.4 mg/kg, route subcutaneous", "summary_of_the_method": "as §4"}, "[28]": {"assay": "Cmax in C57BL/6 mouse brain at 23.4 mg/kg, iv administered as single dose measured 24 hrs by UPLC-MS/MS analysis", "set-up": "dose 23.4 mg/kg, route intravenous", "summary_of_the_method": "as §5"}, "[29]": {"assay": "Cmax in C57BL/6 mouse brain at 23.4 mg/kg, po administered as single dose measured 24 hrs by UPLC-MS/MS analysis", "set-up": "dose 23.4 mg/kg, route oral", "summary_of_the_method": "as §4"}}}
{"smiles": "C[C@H](Cc1ccc(OCc2ccc(Br)c(Cl)c2)cc1)N(C)CC(=O)O", "values": [{"measurement": "half-life", "setting": "[1]", "value": 3.59, "unit": "h"}, {"measurement": "AUC(0-t) at 24 h", "setting": "[2]", "value": 94800, "unit": "ng·h/mL"}, {"measurement": "Cmax", "setting": "[3]", "value": 806, "unit": "ng/mL"}, {"measurement": "Cmax", "setting": "[4]", "value": 7110, "unit": "ng/mL"}, {"measurement": "Tmax", "setting": "[5]", "value": 2, "unit": "h"}, {"measurement": "Tmax", "setting": "[6]", "value": 5, "unit": "min"}, {"measurement": "AUC(0-t) at 24 h", "setting": "[7]", "value": 66900, "unit": "ng·h/mL"}, {"measurement": "Tmax", "setting": "[8]", "value": 1, "unit": "h"}, {"measurement": "AUC(0-t) at 24 h", "setting": "[9]", "value": 104000, "unit": "ng·h/mL"}, {"measurement": "Cmax", "setting": "[10]", "value": 8530, "unit": "ng/mL"}, {"measurement": "Kp at 24 h", "setting": "[11]", "value": 0.19}, {"measurement": "Kp at 24 h", "setting": "[12]", "value": 0.11}, {"measurement": "AUC(0-t) at 24 h", "setting": "[13]", "value": 12900, "unit": "ng·h/mL"}, {"measurement": "Cmax", "setting": "[14]", "value": 812, "unit": "ng/mL"}, {"measurement": "half-life", "setting": "[15]", "value": 3.93, "unit": "h"}]}
{"smiles": "CN(CC(=O)O)[C@H](CC#N)Cc1ccc(OCc2ccc(Cl)c(Cl)c2)cc1", "values": [{"measurement": "Tmax", "setting": "[16]", "value": 1, "unit": "h"}, {"measurement": "AUC(0-t) at 24 h", "setting": "[17]", "value": 39100, "unit": "ng·h/mL"}, {"measurement": "Kp at 24 h", "setting": "[18]", "value": 0.005}, {"measurement": "Kp at 24 h", "setting": "[19]", "value": 0.004}, {"measurement": "Tmax", "setting": "[20]", "value": 5, "unit": "min"}, {"measurement": "AUC(0-t) at 24 h", "setting": "[21]", "value": 176, "unit": "ng·h/mL"}, {"measurement": "AUC(0-t) at 24 h", "setting": "[22]", "value": 183, "unit": "ng·h/mL"}, {"measurement": "Tmax", "setting": "[23]", "value": 1, "unit": "h"}, {"measurement": "half-life", "setting": "[24]", "value": 0.65, "unit": "h"}, {"measurement": "AUC(0-t) at 24 h", "setting": "[25]", "value": 116, "unit": "ng·h/mL"}, {"measurement": "AUC(0-t) at 24 h", "setting": "[26]", "value": 73000, "unit": "ng·h/mL"}, {"measurement": "Cmax", "setting": "[27]", "value": 91.3, "unit": "ng/mL"}, {"measurement": "Cmax", "setting": "[28]", "value": 305, "unit": "ng/mL"}, {"measurement": "Cmax", "setting": "[29]", "value": 91.9, "unit": "ng/mL"}]}
